Source: ChEMBL document CHEMBL1157679, “Substituted aryl malonamates as new serine beta-lactamase substrates: structure-activity studies” (Bioorg Med Chem, 2010)

Columns and labels:
[1] = substrate: O=C(CC(=O)N(Cc1ccccc1)Cc1ccccc1)Oc1cccc(C(=O)O)c1; experiment: (§1) Ratio of Kcat to Km for Streptomyces R61 DD-peptidase; details: Streptomyces sp. R61
Summary of the method: (§2)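 Steady-state kinetics in 100 mM MOPS, pH 7.5, 25 °C. Substrate stocks were made in DMSO and diluted into buffer to a final DMSO below 5%. Initial rates of enzyme-catalysed turnover were followed spectrophotometrically. Steady-state parameters were derived from these initial rates. Buffer hydrolysis of the substrates was measured separately as pseudo-first-order rate constants.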

[2] = substrate: O=C(O)c1cccc(OC(=O)C2CCN(Cc3ccccc3)C2=O)c1; experiment: as §1; details: Streptomyces sp. R61; summary of the method: as §2
[3] = substrate: C[C@@H](C(=O)NCc1ccccc1)C(=O)Oc1cccc(C(=O)O)c1; experiment: as §1; details: Streptomyces sp. R61; summary of the method: as §2
[4] = substrate: CN(Cc1ccccc1)C(=O)CC(=O)Oc1cccc(C(=O)O)c1; experiment: as §1; details: Streptomyces sp. R61; summary of the method: as §2
[5] = substrate: CO[C@@H](C(=O)NCc1ccccc1)C(=O)Oc1cccc(C(=O)O)c1; experiment: as §1; details: Streptomyces sp. R61; summary of the method: as §2
[6] = substrate: O=C(CC(=O)Oc1cccc(C(=O)O)c1)NCc1ccccc1; experiment: as §1; details: Streptomyces sp. R61; summary of the method: as §2
[7] = substrate: O=C(O)c1cccc(OC(=O)C(Cc2ccccc2)C(=O)NCc2ccccc2)c1; experiment: as §1; details: Streptomyces sp. R61; summary of the method: as §2
[8] = substrate: O=C(O)c1cccc(OC(=O)C2Cc3ccccc3N(Cc3ccccc3)C2=O)c1; experiment: as §1; details: Streptomyces sp. R61; summary of the method: as §2
[9] = substrate: C[C@H](C(=O)NCc1ccccc1)C(=O)Oc1cccc(C(=O)O)c1; experiment: as §1; details: Streptomyces sp. R61; summary of the method: as §2
[10] = substrate: O=C(O)c1cccc(OC(=O)C2CCN(Cc3ccccc3)C2=O)c1; experiment: (§3) Activity at Streptomyces R61 DD-peptidase by spectrophotometry; details: Streptomyces sp. R61; summary of the method: as §2
[11] = substrate: C[C@@H](C(=O)NCc1ccccc1)C(=O)Oc1cccc(C(=O)O)c1; experiment: as §3; details: Streptomyces sp. R61; summary of the method: as §2
[12] = substrate: CO[C@@H](C(=O)NCc1ccccc1)C(=O)Oc1cccc(C(=O)O)c1; experiment: as §3; details: Streptomyces sp. R61; summary of the method: as §2
[13] = substrate: O=C(CC(=O)Oc1cccc(C(=O)O)c1)NCc1ccccc1; experiment: as §3; details: Streptomyces sp. R61; summary of the method: as §2
[14] = substrate: O=C(O)c1cccc(OC(=O)C2Cc3ccccc3N(Cc3ccccc3)C2=O)c1; experiment: as §3; details: Streptomyces sp. R61; summary of the method: as §2
[15] = substrate: C[C@H](C(=O)NCc1ccccc1)C(=O)Oc1cccc(C(=O)O)c1; experiment: as §3; details: Streptomyces sp. R61; summary of the method: as §2
[16] = substrate: O=C(CC(=O)N(Cc1ccccc1)Cc1ccccc1)Oc1cccc(C(=O)O)c1; experiment: (§4) Ratio of Kcat to Km for Enterobacter cloacae P99 beta-lactamase; summary of the method: as §2
[17] = substrate: O=C(O)c1cccc(OC(=O)C2CCN(Cc3ccccc3)C2=O)c1; experiment: as §4; summary of the method: as §2
[18] = substrate: C[C@@H](C(=O)NCc1ccccc1)C(=O)Oc1cccc(C(=O)O)c1; experiment: as §4; summary of the method: as §2
[19] = substrate: CN(Cc1ccccc1)C(=O)CC(=O)Oc1cccc(C(=O)O)c1; experiment: as §4; summary of the method: as §2
[20] = substrate: CO[C@H](C(=O)NCc1ccccc1)C(=O)Oc1cccc(C(=O)O)c1; experiment: as §4; summary of the method: as §2
[21] = substrate: CO[C@@H](C(=O)NCc1ccccc1)C(=O)Oc1cccc(C(=O)O)c1; experiment: as §4; summary of the method: as §2
[22] = substrate: O=C(CC(=O)Oc1cccc(C(=O)O)c1)NCc1ccccc1; experiment: as §4; summary of the method: as §2
[23] = substrate: O=C(O)c1cccc(OC(=O)C(Cc2ccccc2)C(=O)NCc2ccccc2)c1; experiment: as §4; summary of the method: as §2
[24] = substrate: O=C(O)c1cccc(OC(=O)C2Cc3ccccc3N(Cc3ccccc3)C2=O)c1; experiment: as §4; summary of the method: as §2
[25] = substrate: C[C@H](C(=O)NCc1ccccc1)C(=O)Oc1cccc(C(=O)O)c1; experiment: as §4; summary of the method: as §2
[26] = substrate: O=C(CC(=O)N(Cc1ccccc1)Cc1ccccc1)Oc1cccc(C(=O)O)c1; experiment: (§5) Activity at Enterobacter cloacae P99 beta-lactamase by spectrophotometry; summary of the method: as §2
[27] = substrate: O=C(O)c1cccc(OC(=O)C2CCN(Cc3ccccc3)C2=O)c1; experiment: as §5; summary of the method: as §2
[28] = substrate: C[C@@H](C(=O)NCc1ccccc1)C(=O)Oc1cccc(C(=O)O)c1; experiment: as §5; summary of the method: as §2
[29] = substrate: CN(Cc1ccccc1)C(=O)CC(=O)Oc1cccc(C(=O)O)c1; experiment: as §5; summary of the method: as §2
[30] = substrate: CO[C@H](C(=O)NCc1ccccc1)C(=O)Oc1cccc(C(=O)O)c1; experiment: as §5; summary of the method: as §2
[31] = substrate: CO[C@@H](C(=O)NCc1ccccc1)C(=O)Oc1cccc(C(=O)O)c1; experiment: as §5; summary of the method: as §2
[32] = substrate: O=C(CC(=O)Oc1cccc(C(=O)O)c1)NCc1ccccc1; experiment: as §5; summary of the method: as §2
[33] = substrate: O=C(O)c1cccc(OC(=O)C(Cc2ccccc2)C(=O)NCc2ccccc2)c1; experiment: as §5; summary of the method: as §2
[34] = substrate: O=C(O)c1cccc(OC(=O)C2Cc3ccccc3N(Cc3ccccc3)C2=O)c1; experiment: as §5; summary of the method: as §2
[35] = substrate: C[C@H](C(=O)NCc1ccccc1)C(=O)Oc1cccc(C(=O)O)c1; experiment: as §5; summary of the method: as §2
[36] = compound: O=C(CP(=O)(O)Oc1cccc(C(=O)O)c1)NCc1ccccc1; experiment: Inhibition of Enterobacter cloacae P99 beta-lactamase assessed as inhibition of cephalothin turnover by spectrophotometry
Summary of the method: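 Initial rates of 200 μM cephalothin hydrolysis were measured spectrophotometrically in 100 mM MOPS, pH 7.5, at 25 °C. Compounds were added from DMSO stocks, with final DMSO below 5%.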

[37] = substrate: O=C(O)c1cccc(OC(=O)C2CCN(Cc3ccccc3)C2=O)c1; experiment: (§6) Ratio of Kcat to Km for Actinomadura R39 DD-peptidase; details: Actinomadura sp. R39; summary of the method: as §2
[38] = substrate: CN(Cc1ccccc1)C(=O)CC(=O)Oc1cccc(C(=O)O)c1; experiment: as §6; details: Actinomadura sp. R39; summary of the method: as §2
[39] = substrate: CO[C@@H](C(=O)NCc1ccccc1)C(=O)Oc1cccc(C(=O)O)c1; experiment: as §6; details: Actinomadura sp. R39; summary of the method: as §2
[40] = substrate: O=C(CC(=O)Oc1cccc(C(=O)O)c1)NCc1ccccc1; experiment: as §6; details: Actinomadura sp. R39; summary of the method: as §2
[41] = substrate: O=C(O)c1cccc(OC(=O)C2Cc3ccccc3N(Cc3ccccc3)C2=O)c1; experiment: as §6; details: Actinomadura sp. R39; summary of the method: as §2
[42] = substrate: C[C@H](C(=O)NCc1ccccc1)C(=O)Oc1cccc(C(=O)O)c1; experiment: as §6; details: Actinomadura sp. R39; summary of the method: as §2
[43] = substrate: O=C(O)c1cccc(OC(=O)C2CCN(Cc3ccccc3)C2=O)c1; experiment: (§7) Activity at Actinomadura R39 DD-peptidase by spectrophotometry; details: Actinomadura sp. R39; summary of the method: as §2
[44] = substrate: CN(Cc1ccccc1)C(=O)CC(=O)Oc1cccc(C(=O)O)c1; experiment: as §7; details: Actinomadura sp. R39; summary of the method: as §2
[45] = substrate: CO[C@@H](C(=O)NCc1ccccc1)C(=O)Oc1cccc(C(=O)O)c1; experiment: as §7; details: Actinomadura sp. R39; summary of the method: as §2
[46] = substrate: C[C@H](C(=O)NCc1ccccc1)C(=O)Oc1cccc(C(=O)O)c1; experiment: as §7; details: Actinomadura sp. R39; summary of the method: as §2

B1: D-alanyl-D-alanine carboxypeptidase (Streptomyces sp. R61), P15555 (protein)
chain: MVSGTVGRGTALGAVLLALLAVPAQAGTAAAADLPAPDDTGLQAVLHTALSQGAPGAMVRVDDNGTIHQLSEGVADRATGRAITTTDRFRVGSVTKSFSAVVLLQLVDEGKLDLDASVNTYLPGLLPDDRITVRQVMSHRSGLYDYTNDMFAQTVPGFESVRNKVFSYQDLITLSLKHGVTNAPGAAYSYSNTNFVVAGMLIEKLTGHSVATEYQNRIFTPLNLTDTFYVHPDTVIPGTHANGYLTPDEAGGALVDSTEQTVSWAQSAGAVISSTQDLDTFFSALMSGQLMSAAQLAQMQQWTTVNSTQGYGLGLRRRDLSCGISVYGHTGTVQGYYTYAFASKDGKRSVTALANTSNNVNVLNTMARTLESAFCGKPTTAKLRSATSSATTVERHEDIAPGIARD
[1]
  kcat/Km: < 0.35 M⁻¹ s⁻¹
[2]
  kcat/Km: 17.8 M⁻¹ s⁻¹
[3]
  kcat/Km: 1.31 ×10³ /s/M
[4]
  kcat/Km: < 0.15 M⁻¹ s⁻¹
[5]
  kcat/Km: 3.3 ×10⁴ /s/M
[6]
  kcat/Km: 70 M⁻¹ s⁻¹
[7]
  kcat/Km: < 0.2 M⁻¹ s⁻¹
[8]
  kcat/Km: 21 M⁻¹ s⁻¹
[9]
  kcat/Km: 2.37 ×10⁴ /s/M
[10]
  Km: > 200 µM
  kcat: > 3.6 ×10⁻³ /s
[11]
  Km: 90 µM
  kcat: 0.12 s⁻¹
[12]
  Km: 280 µM
  kcat: 9.4 s⁻¹
[13]
  Km: 104 µM
  kcat: 0.7 s⁻¹
[14]
  Km: > 200 µM
  kcat: > 4.2 ×10⁻³ /s
[15]
  Km: 320 µM
  kcat: 7.63 s⁻¹

B2: Beta-lactamase (Enterobacter cloacae), P05364 (protein)
chain: MMRKSLCCALLLGISCSALATPVSEKQLAEVVANTITPLMKAQSVPGMAVAVIYQGKPHYYTFGKADIAANKPVTPQTLFELGSISKTFTGVLGGDAIARGEISLDDAVTRYWPQLTGKQWQGIRMLDLATYTAGGLPLQVPDEVTDNASLLRFYQNWQPQWKPGTTRLYANASIGLFGALAVKPSGMPYEQAMTTRVLKPLKLDHTWINVPKAEEAHYAWGYRDGKAVRVSPGMLDAQAYGVKTNVQDMANWVMANMAPENVADASLKQGIALAQSRYWRIGSMYQGLGWEMLNWPVEANTVVEGSDSKVALAPLPVAEVNPPAPPVKASWVHKTGSTGGFGSYVAFIPEKQIGIVMLANTSYPNPARVEAAYHILEALQ
[16]
  kcat/Km: 7.9 ×10³ /s/M
[17]
  kcat/Km: 50 M⁻¹ s⁻¹
[18]
  kcat/Km: 2.36 ×10³ /s/M
[19]
  kcat/Km: 4.7 ×10² /s/M
[20]
  kcat/Km: 2.9 ×10³ /s/M
[21]
  kcat/Km: 7.4 ×10³ /s/M
[22]
  kcat/Km: 2.45 ×10⁵ /s/M
[23]
  kcat/Km: 1.9 ×10⁴ /s/M
[24]
  kcat/Km: 290 M⁻¹ s⁻¹
[25]
  kcat/Km: 2.13 ×10⁴ /s/M
[26]
  Km: 32 µM
  kcat: 0.25 s⁻¹
[27]
  Km: 2500 µM
  kcat: 0.12 s⁻¹
[28]
  Km: 2800 µM
  kcat: 6.6 s⁻¹
[29]
  Km: 700 µM
  kcat: 0.33 s⁻¹
[30]
  Km: > 1000 µM
  kcat: > 2.9 s⁻¹
[31]
  Km: > 1000 µM
  kcat: > 7.4 s⁻¹
[32]
  Km: 170 µM
  kcat: 41 s⁻¹
[33]
  Km: 2.6 µM
  kcat: 0.05 s⁻¹
[34]
  Km: 1400 µM
  kcat: 0.41 s⁻¹
[35]
  Km: 60 µM
  kcat: 1.17 s⁻¹
[36]
  kcat/Km: 45 M⁻¹ s⁻¹

B3: D-alanyl-D-alanine carboxypeptidase (Actinomadura sp. R39), P39045 (protein)
chain: MKQSSPEPLRPRRTGGRGGARRAAALVTIPLLPMTLLGASPALADASGARLTELREDIDAILEDPALEGAVSGVVVVDTATGEELYSRDGGEQLLPASNMKLFTAAAALEVLGADHSFGTEVAAESAPGRRGEVQDLYLVGRGDPTLSAEDLDAMAAEVAASGVRTVRGDLYADDTWFDSERLVDDWWPEDEPYAYSAQISALTVAHGERFDTGVTEVSVTPAAEGEPADVDLGAAEGYAELDNRAVTGAAGSANTLVIDRPVGTNTIAVTGSLPADAAPVTALRTVDEPAALAGHLFEEALESNGVTVKGDVGLGGVPADWQDAEVLADHTSAELSEILVPFMKFSNNGHAEMLVKSIGQETAGAGTWDAGLVGVEEALSGLGVDTAGLVLNDGSGLSRGNLVTADTVVDLLGQAGSAPWAQTWSASLPVAGESDPFVGGTLANRMRGTAAEGVVEAKTGTMSGVSALSGYVPGPEGELAFSIVNNGHSGPAPLAVQDAIAVRLAEYAGHQAPEGARMMRGPVQGSGELECSWVQAC
[37]
  kcat/Km: 8 M⁻¹ s⁻¹
[38]
  kcat/Km: 3 M⁻¹ s⁻¹
[39]
  kcat/Km: 5 ×10⁴ /s/M
[40]
  kcat/Km: < 1.5 M⁻¹ s⁻¹
[41]
  kcat/Km: < 20 M⁻¹ s⁻¹
[42]
  kcat/Km: 7.28 ×10² /s/M
[43]
  Km: > 1000 µM
  kcat: > 8 ×10⁻³ /s
[44]
  Km: > 1000 µM
  kcat: > 3 ×10⁻³ /s
[45]
  Km: 53 µM
  kcat: 2.81 s⁻¹
[46]
  Km: > 1000 µM
  kcat: > 0.73 s⁻¹
